Calls of active or inactive are those of the source.

The first data set deals with Human immunodeficiency virus 1. The data set can be described thus: Binding affinity to HIV1 NL4-3 N-terminal GST-tagged nucleocapsid protein expressed in Escherichia coli BL21DE3 by resonant waveguide grating-based SRU BIND assay.
Conditions: not given
The essentials:
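GST-p2-NC (NL4-3, E. coli BL21DE3(pLysS), GSH-purified) immobilized at 5 μM on aldehyde-activated optical biosensor; compounds added at 25 μM in PBS, 1 % DMSO; peak wavelength shift followed over time at room temperature; stoichiometry from expected PWV using ligand/receptor MW ratio and target activity.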
With `O=C1NC(=S)S/C1=C\c1cc([N+](=O)[O-])ccc1Sc1ccc(C(F)(F)F)cn1`, the outcome was Active.
Same read-out and setting: the result for `CCOc1ccc(/C=C(\C)[N+](=O)[O-])cc1OC` reads “Active”; that for `C/C(=C\c1ccc2c(c1)OCO2)[N+](=O)[O-]`, “Active”.
In the case of `COc1cccc(/C=C2\SC(=S)C(N)C2=O)c1OC` (configuration not stated), the outcome was Active.
The same measure, in the same setting: the result for `O=C1ON=C(c2ccccc2)/C1=C/c1ccc2c(c1)OCO2` reads “Active”.

Tested on in the next data set: not listed separately
The data set can be described thus: Inhibition of HIV1 NL4-3 N-terminal GST-tagged nucleocapsid protein interaction to FAM-labeled SL-2 DNA expressed in Escherichia coli BL21DE3 by fluorescence polarisation assay. Further details: species or system Human immunodeficiency virus 1.
Conditions: not given
The term Ki denotes the equilibrium dissociation constant of an inhibitor or competing ligand from its target. `O=C1NC(=S)S/C1=C\c1cc([N+](=O)[O-])ccc1Sc1ccc(C(F)(F)F)cn1` returned an inhibition constant Ki of 73 nM.
Same read-out and setting: the result for `CCOc1ccc(/C=C(\C)[N+](=O)[O-])cc1OC` reads 14 nM.
The same measure, in the same setting: the result for `C/C(=C\c1ccc2c(c1)OCO2)[N+](=O)[O-]` reads 22 nM; that for `COc1cccc(/C=C2\SC(=S)C(N)C2=O)c1OC` (configuration not stated), 18 nM.
On the same count and under the same terms, the same measure for `O=C1ON=C(c2ccccc2)/C1=C/c1ccc2c(c1)OCO2`: 20 nM.

A further data set deals with Human immunodeficiency virus 1. The data set can be described thus: Binding affinity to HIV1 Gag protein assessed as change in melting temperature using SYPRO orange by differential scanning fluorimetry analysis.
Conditions: not given
The essentials: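 5 μM GST-Gag incubated with 5X SYPRO Orange and 5 μM compound in 5 mM HEPES pH 7.5, 150 mM NaCl; heated 35–94 °C at 1 °C/min. Tm from Boltzmann sigmoid fit; ΔTm of 2 °C taken as hit threshold.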
On the technique in general: Differential scanning fluorimetry follows unfolding on heating by fluorescence.
Usually ΔTm stands for the shift of the melting midpoint relative to a reference. On to `O=C1NC(=S)S/C1=C\c1cc([N+](=O)[O-])ccc1Sc1ccc(C(F)(F)F)cn1`, for which the ΔTm came to 2.4 °C.
On the same count and under the same terms, the same measure for `CCOc1ccc(/C=C(\C)[N+](=O)[O-])cc1OC`: 2.2 °C.
The same measure, in the same setting: the same measure for `C/C(=C\c1ccc2c(c1)OCO2)[N+](=O)[O-]`: 3.4 °C; for `COc1cccc(/C=C2\SC(=S)C(N)C2=O)c1OC` (configuration not stated): 4.8 °C.
The same measure, in the same setting: the result for `O=C1ON=C(c2ccccc2)/C1=C/c1ccc2c(c1)OCO2` reads 6.3 °C.

A further data set relates to Human immunodeficiency virus 1. The data set can be described thus: Displacement of FAM-labeled SL-2 from HIV1 NL4-3 N-terminal GST-tagged nucleocapsid protein-FAM-labeled SL-2 complex expressed in Escherichia coli BL21DE3 by EMSA analysis.
Conditions: not given
The essentials:
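Pre-formed complex of GST-p2-NC with fluorescein-labeled SL-2 DNA (15 μM protein, 0.5 μM DNA in PBS, 10 nM ZnCl2) incubated with compound, resolved by native PAGE; free/bound probe quantified by fluorescence gel scanning.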
For the compound `O=C1NC(=S)S/C1=C\c1cc([N+](=O)[O-])ccc1Sc1ccc(C(F)(F)F)cn1`, the result was Active.
Take `CCOc1ccc(/C=C(\C)[N+](=O)[O-])cc1OC`: the outcome was Active.
Regarding `C/C(=C\c1ccc2c(c1)OCO2)[N+](=O)[O-]`, the outcome was Active.
Take `COc1cccc(/C=C2\SC(=S)C(N)C2=O)c1OC` (configuration not stated): the result was Active.
Still for that read-out and setting: the result for `O=C1ON=C(c2ccccc2)/C1=C/c1ccc2c(c1)OCO2` reads “Active”.

The subject of a further data set is SUP-T1. The experiment in a line: Cytotoxicity against human SupT1 cells at 0.1 uM after 7 days by Trypan Blue dye exclusion analysis. It is filed as cell-based. To be noted: sup-t1, 168 h. The essentials:
(§1)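 SupT1 T cells in RPMI1640 with 10 % FBS, 2 mM L-glutamine, 0.1 mM NEAA, 1 mM sodium pyruvate, penicillin/streptomycin, at 37 °C and 5 % CO2. Compounds were dissolved in DMSO and incubated with the cells for several days. Viability was read as dead vs. viable cells by Trypan Blue dye exclusion, counted under a microscope.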
For the compound `O=C1NC(=S)S/C1=C\c1cc([N+](=O)[O-])ccc1Sc1ccc(C(F)(F)F)cn1`, the Activity stood at 0%.
Same read-out and setting: the same measure for `CCOc1ccc(/C=C(\C)[N+](=O)[O-])cc1OC`: 0%.
Same read-out and setting: the result for `C/C(=C\c1ccc2c(c1)OCO2)[N+](=O)[O-]` reads 0%; that for `COc1cccc(/C=C2\SC(=S)C(N)C2=O)c1OC` (configuration not stated), 0%.
`O=C1ON=C(c2ccccc2)/C1=C/c1ccc2c(c1)OCO2`: the Activity is on record as 0%.

A further data set deals with SUP-T1. The experiment in a line: Cytotoxicity against human SupT1 cells at 10 uM after 7 days by Trypan Blue dye exclusion analysis. Format: cell-based. To be noted: sup-t1, 168 h.
`O=C1NC(=S)S/C1=C\c1cc([N+](=O)[O-])ccc1Sc1ccc(C(F)(F)F)cn1` showed an Activity above 90%.
Still for that read-out and setting: the result for `CCOc1ccc(/C=C(\C)[N+](=O)[O-])cc1OC` reads above 90%.
As for `C/C(=C\c1ccc2c(c1)OCO2)[N+](=O)[O-]`, the Activity was above 90%.
Same read-out and setting: the result for `O=C1ON=C(c2ccccc2)/C1=C/c1ccc2c(c1)OCO2` reads above 90%.

For another data set, the system named is SUP-T1. The experiment in a line: Cytotoxicity against human SupT1 cells at 30 uM after 6 days by Trypan Blue dye exclusion analysis. Particulars: sup-t1, 144 h. It is filed as cell-based. The essentials:
as §1
Turning to `COc1cccc(/C=C2\SC(=S)C(N)C2=O)c1OC` (configuration not stated), the Activity was above 70%.

In another data set the test system is SUP-T1. The experiment in a line: Cytotoxicity against human SupT1 cells at 1 uM by Trypan Blue dye exclusion analysis. To be noted: sup-t1, 1 µM. Format: cell-based. The essentials:
as §1
Compound `O=C1NC(=S)S/C1=C\c1cc([N+](=O)[O-])ccc1Sc1ccc(C(F)(F)F)cn1` yielded an Activity above 70%.
Same read-out and setting: the same measure for `C/C(=C\c1ccc2c(c1)OCO2)[N+](=O)[O-]`: above 70%; for `O=C1ON=C(c2ccccc2)/C1=C/c1ccc2c(c1)OCO2`: above 70%.

A further data set deals with SUP-T1. The data set can be described thus: Cytotoxicity against human SupT1 cells at 0.1 to 1 uM after 7 days by Trypan Blue dye exclusion analysis. It is filed as cell-based. To be noted: sup-t1, 168 h.
Compound `CCOc1ccc(/C=C(\C)[N+](=O)[O-])cc1OC` came in with an Activity below 3%.
In turn, `COc1cccc(/C=C2\SC(=S)C(N)C2=O)c1OC` (configuration not stated) yielded an Activity below 3%.

The next data set concerns Human immunodeficiency virus 1. The data set can be described thus: Antiviral activity against HIV1 LAI infected in human CD4+ T cells assessed as reduction of p24 positive T cells at 200 nM treated 3 days before infection measured after 9 days by flow cytometry analysis. It is filed as functional. To be noted: Human immunodeficiency virus 1, LAI, T-cell.
A word on the inhibition: it is the drop in the measured response relative to a control, in per cent. Turning to `O=C1NC(=S)S/C1=C\c1cc([N+](=O)[O-])ccc1Sc1ccc(C(F)(F)F)cn1`, the inhibition at 0.2 µM stood at 0%.
In the case of `CCOc1ccc(/C=C(\C)[N+](=O)[O-])cc1OC`, the inhibition at 0.2 µM was 50%.
Same read-out and setting: the result for `C/C(=C\c1ccc2c(c1)OCO2)[N+](=O)[O-]` reads 18%.
On the same count and under the same terms, the result for `COc1cccc(/C=C2\SC(=S)C(N)C2=O)c1OC` (configuration not stated) reads 43%.
On the same count and under the same terms, the same measure for `O=C1ON=C(c2ccccc2)/C1=C/c1ccc2c(c1)OCO2`: 33%.

Another data set concerns Human immunodeficiency virus 1. The experiment in a line: Antiviral activity against HIV1 NL4-3 infected in human HeLa cells assessed as drecrease of p24 antigen level after 2 days by CFAR. Format: functional, organism-based. To be noted: Human immunodeficiency virus 1, NL4-3, HeLa, 48 h. The essentials:
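2×10^5 HeLa cells in Opti-MEM given increasing compound concentrations (1 % DMSO controls); after 2 days transiently transfected with 1 μg pNL4-3 plasmid by lipofection. Virus production quantified as p24, expressed relative to DMSO controls; three independent transfections, mean ± s.d.; EC50 derived.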
What is called EC50 is the concentration at which the effect is half-maximal. Take `CCOc1ccc(/C=C(\C)[N+](=O)[O-])cc1OC`: the EC50 is 320 nM.
Still for that read-out and setting: the result for `COc1cccc(/C=C2\SC(=S)C(N)C2=O)c1OC` (configuration not stated) reads 3500 nM.
